pIC50: −log10 of the molar value.
Key:
liver and lung fibrosis = settings: ref Henderson et al. 2013; cited from earlier work
obese ZSF1 rats [1] = assay: Renal function in obese ZSF1 rat diabetic nephropathy model; format: in vivo; settings: for Urinary protein/creatinine ratio (UPCR): 28 weeks
obese ZSF1 rats [2] = assay: Kidney histology in ZSF1 rats; format: in vivo, rat
Outline: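 At study end, both kidneys were formalin-fixed, paraffin-embedded and stained with H&E, PAS and Masson's trichrome for light microscopy. Tubular, interstitial, vascular and glomerular changes were graded 0–5 (normal to severe). Collagen deposition was graded 0–5 by blue-stained area size and intensity. Group sizes were n = 8 lean and n = 12 per obese group, with 28 weeks of diet dosing.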

[3] = system: α1β1, α2β1, α3β1, α4β1, α6β1, α9β1, α10β1, α11β1, and αIIbβ3 integrins; assay: Thermal shift assay; format: binding, Human; settings: Twenty μM MK‐0429
Outline: (§1)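 Differential scanning fluorimetry was run on a real-time PCR instrument. Recombinant integrins (the α1β1–αIIbβ3 panel was recombinant human) were reconstituted in assay buffer with Sypro orange, and test compound was added at 20 µM. ΔTm was calculated against a DMSO control. Runs were in triplicate across three independent experiments.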

αvβx integrins = assay: Thermal shift assay, αvβx integrins; format: binding; settings: Fig. S1B
Outline: as §1

human podocytes = assay: Podocyte cell viability; format: cell-based; settings: 48 h treatment, unpublished data
[4] = system: Human primary kidney fibroblasts (HPKF); assay: Kidney fibroblast fibrosis assay; format: cell-based
Outline: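 Primary human kidney fibroblasts were grown on collagen I-coated plates at 37°C in 5% CO2 and serum-starved overnight. They were then given various concentrations of test compound for 24 h. In TGF-β arms, compound was added 1 h before recombinant human TGF-β1 (5 ng/mL final, 24 h). Marker mRNA was measured by RNA extraction, reverse transcription and real-time PCR.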

[5] = Body weight, food and water intake in ZSF1 rats; format: in vivo, rat; settings: data not shown
Outline: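 Male obese ZSF1 rats received the test compound in a medicated chow diet from 16 weeks of age for 28 weeks. Before each collection they were acclimated for at least 3 days to single housing in metabolic cages. Body weight and food and water consumption were recorded at every urine and blood collection, at weeks −2, 1, 2, 4, 6, 8, 12, 16, 21, 24 and 28.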

obese ZSF1 rats [6] = assay: Kidney collagen I and III protein by immunohistochemistry in ZSF1 rats; format: in vivo, rat; settings: 400 mg/kg/day, versus obese vehicle
Outline: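 Kidneys were taken at study end, formalin-fixed and paraffin-embedded, then deparaffinized and rehydrated. Sections were stained with rabbit polyclonal anti-collagen I (2 ug/mL) or anti-collagen III (3 ug/mL), developed with an HRP-polymer kit and counterstained with hematoxylin. Whole slides were scanned at 20x, and positive stain area was quantified by a colour-deconvolution algorithm. Dosing was in diet for 28 weeks.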

obese ZSF1 rats [7] = assay: Kidney fibrosis marker gene expression by RT-PCR in ZSF1 rats; format: in vivo, rat; settings: dose not given
Outline: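 Kidney cortex was snap-frozen, homogenized in TRIzol and column-purified for RNA. A 2 µg RNA sample was reverse-transcribed, and rat TaqMan probes were used for qPCR. Ct values were normalized to the geomean of POLR2A and B2M and quantified by the 2^-ΔΔCT method relative to the obese vehicle group. Treatment was in diet for 28 weeks (n = 12 per obese group).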

platelet aggregation = settings: ref Hutchinson et al. 2003; cited from earlier work
αvβ3 = αvβ3 (Homo sapiens, UniProt P05106+P06756); settings: ref Hutchinson et al. 2003; cited from earlier work
αvβ3, sequence (P06756 31-992 limits assumed): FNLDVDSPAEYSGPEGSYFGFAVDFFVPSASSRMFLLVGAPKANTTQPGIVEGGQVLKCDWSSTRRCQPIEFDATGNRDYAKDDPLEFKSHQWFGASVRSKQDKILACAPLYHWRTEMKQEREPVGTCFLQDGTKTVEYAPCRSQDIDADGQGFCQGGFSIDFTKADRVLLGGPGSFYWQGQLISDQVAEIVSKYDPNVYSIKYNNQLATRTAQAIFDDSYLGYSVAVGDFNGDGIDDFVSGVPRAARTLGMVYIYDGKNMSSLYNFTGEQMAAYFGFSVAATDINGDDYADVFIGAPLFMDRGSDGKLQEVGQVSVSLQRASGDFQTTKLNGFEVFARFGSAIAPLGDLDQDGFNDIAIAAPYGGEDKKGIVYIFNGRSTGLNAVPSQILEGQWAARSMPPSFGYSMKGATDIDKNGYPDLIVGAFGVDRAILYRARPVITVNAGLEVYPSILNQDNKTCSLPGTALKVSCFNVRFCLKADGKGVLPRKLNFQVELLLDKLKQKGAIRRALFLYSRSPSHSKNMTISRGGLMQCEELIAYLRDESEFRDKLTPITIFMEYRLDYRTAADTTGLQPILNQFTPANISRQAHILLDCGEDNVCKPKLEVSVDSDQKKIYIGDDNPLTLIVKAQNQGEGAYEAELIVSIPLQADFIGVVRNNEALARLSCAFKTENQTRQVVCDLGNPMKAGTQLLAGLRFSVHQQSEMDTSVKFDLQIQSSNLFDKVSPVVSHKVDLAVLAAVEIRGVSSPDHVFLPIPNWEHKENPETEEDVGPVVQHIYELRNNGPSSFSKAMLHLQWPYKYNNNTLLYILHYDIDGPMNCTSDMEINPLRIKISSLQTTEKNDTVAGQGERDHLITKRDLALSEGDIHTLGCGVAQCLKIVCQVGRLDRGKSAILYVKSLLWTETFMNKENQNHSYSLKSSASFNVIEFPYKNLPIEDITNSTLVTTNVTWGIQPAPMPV
αvβ3, sequence (P05106 27-718 limits assumed): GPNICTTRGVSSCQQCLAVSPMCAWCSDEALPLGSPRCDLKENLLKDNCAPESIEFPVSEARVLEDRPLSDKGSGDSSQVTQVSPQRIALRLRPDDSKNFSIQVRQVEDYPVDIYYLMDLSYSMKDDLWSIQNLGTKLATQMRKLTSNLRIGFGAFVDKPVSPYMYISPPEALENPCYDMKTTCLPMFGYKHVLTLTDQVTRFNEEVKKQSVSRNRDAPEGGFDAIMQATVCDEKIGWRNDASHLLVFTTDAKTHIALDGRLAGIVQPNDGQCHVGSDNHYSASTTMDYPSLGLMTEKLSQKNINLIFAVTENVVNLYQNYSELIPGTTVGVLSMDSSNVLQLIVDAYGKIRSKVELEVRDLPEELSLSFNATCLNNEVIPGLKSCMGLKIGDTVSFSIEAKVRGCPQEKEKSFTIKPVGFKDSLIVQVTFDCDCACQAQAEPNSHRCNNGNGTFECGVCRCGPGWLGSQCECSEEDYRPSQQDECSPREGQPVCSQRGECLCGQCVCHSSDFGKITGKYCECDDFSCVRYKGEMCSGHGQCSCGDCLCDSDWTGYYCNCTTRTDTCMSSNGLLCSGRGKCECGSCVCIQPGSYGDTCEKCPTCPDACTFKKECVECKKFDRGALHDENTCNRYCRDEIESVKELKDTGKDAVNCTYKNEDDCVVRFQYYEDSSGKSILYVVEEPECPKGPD

[8] = system: osteoplastic bone resorption; settings: ref Hutchinson et al. 2003; cited from earlier work
[9] = system: postmenopausal women with osteoporosis; settings: cited from earlier work
[10] = system: men with hormone‐refractory prostate cancer and bone metastases; settings: ref Rosenthal et al. 2010; cited from earlier work

In the case of CC(C)(C)c1cc(Br)cc([C@H](CC(=O)O)NC(=O)CNC(=O)c2cc(O)cc(NC3=NCC(O)CN3)c2)c1 (some centres unmarked) [CWHM12], the “Liver and lung fibrosis” value (liver and lung fibrosis) is listed as “attenuated”.
For CCOC(=O)[C@H](CCc1ccccc1)N[C@@H](C)C(=O)N1CCC[C@H]1C(=O)O [Enalapril, enalapril], the “Urinary protein/creatinine ratio (UPCR)” value (obese ZSF1 rats [1]; 10 mg/kg/day in diet) was “significantly decreased”, the “Glomerular filtration rate (GFR)” value (obese ZSF1 rats [1]; enalapril 10 mg/kg/day in diet) was “improvement” and the “Kidney fibrosis score (Masson's trichrome)” value (obese ZSF1 rats [2]; 10 mg/kg/day, 28 weeks, versus obese vehicle) was “significantly decreased”.
In the case of COc1ccc([C@H](CC(=O)O)N2CCN(CCCc3ccc4c(n3)NCCC4)C2=O)cn1 [MK‐0429], the “Binding to other integrins (thermal shift assay)” value [3] was “does not bind and No”, the “Shift of melting temperatures of αvβx integrins” value (αvβx integrins) was “dramatic shift” and the “Effect on cell viability” value (human podocytes) was “without affecting cell viability”. The “Expression of Collagen type I alpha‐1 chain (Col IA1)” value ([4]; HPKF ± TGF‐β) was “partially inhibited”, the “Expression of connective tissue growth factor (CTGF)” value ([4]; HPKF ± TGF‐β) was “strongly suppressed” and the “Expression of α‐smooth muscle actin (αSMA)” value ([4]; HPKF ± TGF‐β) was “partially inhibited”. For the same molecule, the pIC50 ([4]; read-out: Inhibition of PAI‐1 gene expression IC50, HPKF, absence of TGF‐β, 24 h) was 7.25, the “Urinary protein/creatinine ratio (UPCR)” value (obese ZSF1 rats [1]; 400 mg/kg/day in diet) was “significantly later onset in its effects to reduce” and the Body weight [5] was “no significant effects”. The Food intake [5] was “no significant effects”, the Water intake [5] was “no significant effects” and the Glomerular injury score (obese ZSF1 rats [2]; 0–5 scale, data not shown) was “no significant effect”. The Tubular injury score (obese ZSF1 rats [2]; 0–5 scale, data not shown) was “no significant effect”, the “Decrease of Type I collagen positive stain (% of area), kidney IHC” value (obese ZSF1 rats [6]) was “significantly decreased” and the “Decrease of Type III collagen positive stain (% of area), kidney IHC” value (obese ZSF1 rats [6]) was “significantly decreased”. For the same molecule, the “αSMA mRNA expression, kidney” value (obese ZSF1 rats [7]) was “significantly decreased”, the “Activity in platelet aggregation assay” value (platelet aggregation) was “inactive” and the αvβ3 ligand binding (αvβ3) was “inhibits”. For the same molecule, the Osteoplastic bone resorption [8] was “inhibits”, the “Bone mineral density at spine and hip (multiple endpoints)” value ([9]; phase II, postmenopausal women with osteoporosis, ref Murphy et al. 2005) was “improvement” and the “Tolerability in Phase II trials” value ([9]; ref Hutchinson et al. 2003, Coleman et al. 2004, Murphy et al. 2005, Rosenthal et al. 2010) was “well tolerated”. For the same molecule, the Bone turnover [10] was “significantly reduced”.

— publication PMC5625158 (Pharmacology Research & Perspectives, 2017)
